According to ChEMBL document CHEMBL1158683, “Cytotoxic sesquiterpenoids from Ratibida columnifera” (1999):
Values after ≈ are worked out from the molar mass of the structure shown. Active and inactive are the calls of the source. The rule behind the calls is not given here.

Key:
ZR-75-1 = experiment: Cytotoxicity against hormone-dependent human ZR751 cells; assay type: functional; settings: read-out: ED50 (the source's name)
[1] = Cytotoxicity against human multidrug-resistant KBV1 cells in absence of vinblastine; assay type: functional; settings: KB-V1, read-out: ED50 (the source's name)
[2] = Cytotoxicity against human multidrug-resistant KB-V1+ cells in presence of vinblastine; assay type: functional; settings: read-out: ED50 (the source's name)
Col2 = experiment: Cytotoxicity against human Col2 cells; assay type: functional; settings: read-out: ED50 (the source's name)
ASK = experiment: Cytotoxicity against human ASK cells at 20 ug/mL; assay type: functional, cell-based
[3] = Cytotoxicity against human U373 cells; assay type: functional, U-373MG ATCC; settings: U373 MG, read-out: ED50 (the source's name)
HT = experiment: Cytotoxicity against human HT cells; assay type: functional; settings: read-out: ED50 (the source's name)
[4] = Cytotoxicity against human BC1 cells; assay type: functional; settings: read-out: ED50 (the source's name)
LNCaP = experiment: Cytotoxicity against hormone-dependent human LNCaP cells; assay type: functional; settings: read-out: ED50 (the source's name)
Lu1 = experiment: Cytotoxicity against human Lu1 cells; assay type: functional; settings: read-out: ED50 (the source's name)
KB = experiment: Cytotoxicity against human KB cells; assay type: functional; settings: read-out: ED50 (the source's name)
[5] = Cytotoxicity against human Mel2 cells; assay type: functional; settings: read-out: ED50 (the source's name)
A-431 = experiment: Cytotoxicity against human A431 cells; assay type: functional; settings: read-out: ED50 (the source's name)
[6] = Inhibition of tubulin polymerization at 10 to 100 uM
M109 [7] = experiment: Antitumor activity against mouse M109 cells xenografted CDF1 mouse model at 24 mg/kg, ip for 5 days; assay type: functional; settings: route intraperitoneal
In short: (§1)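 A 2% w/v brei of M109 murine lung carcinoma was prepared in RPMI from harvested solid tumors. Female CDF1 mice (six per group) were implanted ip with 0.5 mL. Compound was given ip daily for 5 days, beginning 1 day after implantation. The endpoint was lifespan, expressed as %T/C (treated over control lifespan × 100%).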

A2780 [8] = experiment: Induction of apoptosis in human p53 […] at 30 uM after 24 hrs by TdT assay; assay type: functional; settings: in the assay text read “A2780R” for “A2780S”
In short: (§2)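 A2780S (p53 wild-type) and A2780R (p53 mutant) ovarian carcinoma cells were exposed for 24 h at 0–30 µM. Cells (10^6) were trypsinized and fixed in 1% methanol-free formaldehyde/PBS for 15 min on ice. They were washed twice with PBS and fixed in 80% EtOH at −20 °C for 16 h. A TdT assay (APO-Direct kit, minor modifications) then scored % apoptotic cells.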

A2780 [9] = experiment: Induction of apoptosis in human p53 […] at 15 uM after 24 hrs by TdT assay; assay type: functional; settings: in the assay text read “A2780R” for “A2780S”; in short: as §2
A2780 [10] = experiment: Induction of apoptosis in human p53 wild type A2780S at 7.5 uM after 24 hrs by TdT assay; assay type: functional; in short: as §2
A2780 [11] = experiment: Induction of apoptosis in human p53 wild type A2780S at 0.15 uM after 24 hrs by TdT assay; assay type: functional; in short: as §2
A2780 [12] = experiment: Induction of apoptosis in human p53 mutant A2780R at 7.5 uM after 24 hrs by TdT assay
[13] = target: T1, DNA topoisomerase 1 (Homo sapiens) (UniProt P11387); experiment: Inhibition of topoisomerase 1 at 10 to 100 uM
T1 sequence (whole entry): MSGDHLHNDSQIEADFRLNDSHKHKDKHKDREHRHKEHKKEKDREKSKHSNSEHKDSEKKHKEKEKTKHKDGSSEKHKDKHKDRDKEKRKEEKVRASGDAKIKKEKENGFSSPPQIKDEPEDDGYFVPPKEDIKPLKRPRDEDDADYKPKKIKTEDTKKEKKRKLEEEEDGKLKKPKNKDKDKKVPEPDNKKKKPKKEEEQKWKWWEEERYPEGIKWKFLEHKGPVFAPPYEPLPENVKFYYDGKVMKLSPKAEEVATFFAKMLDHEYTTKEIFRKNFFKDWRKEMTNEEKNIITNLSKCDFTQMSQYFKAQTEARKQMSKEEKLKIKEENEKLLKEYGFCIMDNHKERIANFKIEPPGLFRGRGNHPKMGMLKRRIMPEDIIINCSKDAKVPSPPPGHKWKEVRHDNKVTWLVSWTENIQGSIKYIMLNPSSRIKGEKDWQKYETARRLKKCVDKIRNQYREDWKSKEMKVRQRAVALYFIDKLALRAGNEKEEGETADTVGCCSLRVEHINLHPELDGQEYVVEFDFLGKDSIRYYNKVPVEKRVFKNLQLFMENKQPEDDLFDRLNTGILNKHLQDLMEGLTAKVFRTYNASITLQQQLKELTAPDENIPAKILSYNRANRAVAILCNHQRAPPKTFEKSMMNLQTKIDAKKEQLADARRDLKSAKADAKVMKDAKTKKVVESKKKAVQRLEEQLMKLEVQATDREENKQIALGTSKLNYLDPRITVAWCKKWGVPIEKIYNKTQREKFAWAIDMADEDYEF

M109 [14] = experiment: Antitumor activity against mouse M109 cells xenografted CDF1 mouse model at 8 mg/kg, ip for 5 days; assay type: functional; settings: route intraperitoneal; in short: as §1
A2780R = experiment: Induction of apoptosis in human p53 mutant A2780R at 1.5 uM after 24 hrs by TdT assay
A2780 [15] = experiment: Induction of apoptosis in human p53 wild type A2780S at 1.5 uM after 24 hrs by TdT assay; assay type: functional; in short: as §2
A2780 [16] = experiment: Induction of apoptosis in human p53 wild type A2780S at 30 uM after 24 hrs by TdT assay; assay type: functional; in short: as §2
A2780 [17] = experiment: Induction of apoptosis in human p53 mutant A2780R at 0.15 uM after 24 hrs by TdT assay
[18] = Inhibition of topoisomerase 2 at 10 to 100 uM
Nucleic Acid = experiment: Binding affinity to DNA assessed as DNA intercalation; assay type: nucleic-acid assay
A2780 [19] = experiment: Induction of apoptosis in human p53 wild type A2780S at 15 uM after 24 hrs by TdT assay; assay type: functional; in short: as §2

Compound | EC50 (ZR-75-1) [µg/mL] | EC50 [1] [µg/mL] | EC50 [2] [µg/mL] | EC50 (Col2) [µg/mL] | Activity (ASK) | EC50 [3] [µg/mL] | EC50 (HT) [µg/mL] | EC50 [4] [µg/mL] | EC50 (LNCaP) [µg/mL] | EC50 (Lu1) [µg/mL] | EC50 (KB) [µg/mL] | other results
C=C1C(=O)O[C@@H]2[C@@H]1CC[C@H](C)[C@@](O)(C(=O)/C=C/C)[C@H]2OC(=O)/C(C)=C\C | 1.4 (≈ 3.86 µM) | 1.6 (≈ 4.41 µM) | 0.3 | 0.9 (≈ 2.48 µM) | inactive | 0.2 (≈ 0.552 µM) | 0.4 (≈ 1.1 µM) | 0.8 (≈ 2.21 µM) | 1 (≈ 2.76 µM) | 0.4 (≈ 1.1 µM) | 0.4 (≈ 1.1 µM) | –
COc1c(O)cc2oc(-c3ccc(O)cc3)cc(=O)c2c1O [HISPIDULIN] | 1.2 (≈ 4 µM) | 8.7 (≈ 29 µM) | 1.3 | > 20 | inactive | 8.8 (≈ 29.3 µM) | 10.1 (≈ 33.6 µM) | > 20 | 7.1 (≈ 23.6 µM) | > 20 | 18.8 (≈ 62.6 µM) | EC50 [5]: 14.6 µg/mL (≈ 48.6 µM); EC50 (A-431): 1.2 µg/mL (≈ 4 µM)
C=C1C(=O)O[C@@H]2[C@@H]1C[C@@H](O)[C@H](C)[C@@](O)(C(=O)/C=C/C)[C@H]2OC(=O)C(C)CC (stereo partly drawn) | – | 0.9 (≈ 2.37 µM) | 1.6 | 1.1 (≈ 2.89 µM) | inactive | – | – | 0.8 (≈ 2.1 µM) | 0.5 (≈ 1.31 µM) | 0.9 (≈ 2.37 µM) | 1 (≈ 2.63 µM) | Activity [6]: inactive; T/C (M109 [7]): 113%; Activity (A2780 [8]): 49.25%; Activity (A2780 [9]): 31.87%; Activity (A2780 [10]): 61.31%; Activity (A2780 [11]): 1.17%; Activity (A2780 [12]): 2.63%; Activity [13]: inactive; T/C (M109 [14]): 103%; Activity (A2780R): 1.66%; Activity (A2780 [15]): 1.27%; Activity (A2780 [16]): 78.14%; Activity (A2780 [17]): 0.77%; Activity [18]: inactive; Activity (Nucleic Acid): inactive; Activity (A2780 [19]): 51.67%
C=C1C(=O)O[C@@H]2[C@@H]1CC(=O)[C@H](C)[C@@](O)(C(=O)CC(C)OC)[C@H]2OC(=O)C(C)CC (stereo partly drawn) | – | 4 (≈ 9.75 µM) | 5 | 3.1 (≈ 7.55 µM) | inactive | – | – | 1.2 (≈ 2.92 µM) | 0.5 (≈ 1.22 µM) | 4.4 (≈ 10.7 µM) | 6.6 (≈ 16.1 µM) | –
C=C1C(=O)O[C@@H]2[C@@H]1C[C@@H](O)[C@H](C)[C@@](O)(C(=O)CC(C)O)[C@H]2OC(=O)C(C)CC (stereo partly drawn) | – | > 20 | > 20 | 8.7 (≈ 21.8 µM) | inactive | – | – | 9 (≈ 22.6 µM) | 8.1 (≈ 20.3 µM) | 16.8 (≈ 42.2 µM) | 12.7 (≈ 31.9 µM) | –
C=C1C(=O)O[C@@H]2[C@@H]1[C@@H](O)C[C@H](C)[C@@](O)(C(=O)/C=C/C)[C@H]2OC(=O)/C(C)=C\C | 1.4 (≈ 3.7 µM) | 3 (≈ 7.93 µM) | 1.7 | 5.7 (≈ 15.1 µM) | inactive | – | – | 4.2 (≈ 11.1 µM) | 0.4 (≈ 1.06 µM) | 2.3 (≈ 6.08 µM) | 1.4 (≈ 3.7 µM) | –
C=C1C(=O)O[C@@H]2[C@@H]1[C@H]1O[C@H]1[C@H](C)[C@@](O)(C(=O)/C=C/C)[C@H]2OC(=O)/C(C)=C\C | – | 0.2 (≈ 0.531 µM) | 0.9 | 0.8 (≈ 2.13 µM) | inactive | 0.2 (≈ 0.531 µM) | 0.16 (≈ 0.425 µM) | 0.3 (≈ 0.797 µM) | – | 0.5 (≈ 1.33 µM) | 0.3 (≈ 0.797 µM) | –
C=C1C(=O)O[C@@H]2[C@@H]1C[C@@H](O)[C@H](C)[C@@](O)(C(=O)/C=C/C)[C@H]2OC(=O)/C(C)=C\C | 0.2 (≈ 0.529 µM) | 1.2 (≈ 3.17 µM) | 1.3 | 0.5 (≈ 1.32 µM) | inactive | 0.2 (≈ 0.529 µM) | 0.3 (≈ 0.793 µM) | 0.6 (≈ 1.59 µM) | 0.16 (≈ 0.423 µM) | 1.1 (≈ 2.91 µM) | 0.3 (≈ 0.793 µM) | EC50 [5]: 0.5 µg/mL (≈ 1.32 µM); EC50 (A-431): 0.2 µg/mL (≈ 0.529 µM)
C=C1C(=O)O[C@@H]2[C@@H]1CC(=O)[C@H](C)[C@@](O)(C(=O)/C=C/C)[C@H]2OC(=O)C(C)CC (stereo partly drawn) | – | 2 (≈ 5.29 µM) | 1.1 | 1.2 (≈ 3.17 µM) | inactive | – | – | 0.5 (≈ 1.32 µM) | 0.4 (≈ 1.06 µM) | 2.3 (≈ 6.08 µM) | 1.1 (≈ 2.91 µM) | –
C=C[C@@](C)(O)C[C@@H](O)/C=C(\C)CC/C=C(\C)COC(C)=O | – | 10.9 (≈ 36.8 µM) | > 20 | 6.2 (≈ 20.9 µM) | inactive | 6.3 (≈ 21.3 µM) | 9.5 (≈ 32.1 µM) | 8.7 (≈ 29.4 µM) | > 20 | > 20 | 3.5 (≈ 11.8 µM) | –
